From ChEMBL document CHEMBL3351600, “Sulfur, selenium and tellurium pseudopeptides: synthesis and biological evaluation” (Bioorg Med Chem, 2014)

Columns and labels:
[1] = tested on: NCI-H226; experiment: Growth inhibition of human NCI-H226 cells after 48 hrs; format: functional; conditions: NCI-H226, 48 h
In short: (§1)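 NCI-60 human tumour cell line panel screen run at the US National Cancer Institute under its standard cytotoxicity protocol. It covers leukaemia, NSCLC, colon, CNS, melanoma, ovarian, renal, prostate and breast lines. An initial single-dose test was followed by five-dose testing with 48 h compound exposure.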

[2] = tested on: Staphylococcus aureus; experiment: Antimicrobial activity against Staphylococcus aureus assessed as inhibition at 20 ug/6 mm disk after 1 to 2 days by agar diffusion assay; format: functional
In short: (§2)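 Standard agar diffusion: 6-mm paper disks loaded with 20 µg of compound were placed on inoculated plates. Inhibition-zone diameter (mm) was read after 1 and 2 days of growth.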

[3] = Growth inhibition of human Hs 578T cells after 48 hrs; format: functional; in short: as §1
[4] = tested on: HOP-62; experiment: Growth inhibition of human HOP62 cells after 48 hrs; format: functional; conditions: HOP-62, 48 h; in short: as §1
[5] = tested on: SF-268; experiment: Growth inhibition of human SF268 cells after 48 hrs; format: functional; conditions: SF-268, 48 h; in short: as §1
[6] = tested on: SK-MEL-5; experiment: Growth inhibition of human SK-MEL-5 cells after 48 hrs; format: functional; conditions: SK-MEL-5, 48 h
In short: (§3)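 Run by the NCI 58-cell-line screen under its standard cytotoxicity protocol. Compounds were first tested at a single dose, then at five doses. Cells were exposed to compound for 48 h.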

[7] = Growth inhibition of human RPMI8226 cells after 48 hrs; format: functional; conditions: RPMI-8226, 48 h; in short: as §1
[8] = tested on: CAKI-1; experiment: Growth inhibition of human CAKI-1 cells after 48 hrs; format: functional; conditions: CAKI-1, 48 h; in short: as §1
[9] = tested on: NCI-H322M; experiment: Growth inhibition of human NCI-H322M cells after 48 hrs; format: functional; in short: as §1
[10] = tested on: NCI-H23; experiment: Growth inhibition of human NCI-H23 cells after 48 hrs; format: functional; conditions: NCI-H23, 48 h; in short: as §1
[11] = tested on: SK-MEL-28; experiment: Growth inhibition of human SK-MEL-28 cells after 48 hrs; format: functional; conditions: SK-MEL-28, 48 h; in short: as §1
[12] = Growth inhibition of human HCC2998 cells after 48 hrs; format: functional; conditions: HCC 2998, 48 h; in short: as §1
[13] = Growth inhibition of human HCT116 cells after 48 hrs; format: functional; conditions: HCT-116, 48 h; in short: as §1
[14] = Growth inhibition of human LOXIMVI cells after 48 hrs; format: functional; conditions: LOX IMVI; in short: as §1
[15] = Growth inhibition of human RXF393 cells after 48 hrs; format: functional; conditions: RXF 393, 48 h; in short: as §1
[16] = tested on: A549; experiment: Growth inhibition of human A549/ATCC cells after 48 hrs; format: functional; conditions: A549, 48 h; in short: as §1
[17] = Growth inhibition of human OVCAR4 cells after 48 hrs; format: functional; conditions: OVCAR-4, 48 h; in short: as §1
[18] = tested on: Saccharomyces cerevisiae; experiment: Antimicrobial activity against Saccharomyces cerevisiae assessed as inhibition at 20 ug/6 mm disk after 1 to 2 days by agar diffusion assay; format: functional; in short: as §2
[19] = tested on: SW-620; experiment: Growth inhibition of human SW620 cells after 48 hrs; format: functional; conditions: SW-620, 48 h; in short: as §3
[20] = tested on: 786-0; experiment: Growth inhibition of human 786-0 cells after 48 hrs; format: functional; conditions: 786-0, 48 h; in short: as §1
[21] = tested on: Escherichia coli; experiment: Antimicrobial activity against Escherichia coli tolC assessed as inhibition at 20 ug/6 mm disk after 1 to 2 days by agar diffusion assay; format: functional; in short: as §2
[22] = Growth inhibition of human UACC62 cells after 48 hrs; format: functional; conditions: UACC-62, 48 h; in short: as §3
[23] = tested on: NCI-H460; experiment: Growth inhibition of human NCI-H460 cells after 48 hrs; format: functional; conditions: NCI-H460, 48 h; in short: as §1
[24] = tested on: SK-OV-3; experiment: Growth inhibition of human SKOV3 cells after 48 hrs; format: functional; conditions: SK-OV-3, 48 h; in short: as §3
[25] = tested on: SNB-19; experiment: Growth inhibition of human SNB19 cells after 48 hrs; format: functional; conditions: SNB-19, 48 h; in short: as §3
[26] = tested on: HL-60(TB); experiment: Growth inhibition of human HL-60(TB) cells after 48 hrs; format: functional; conditions: HL-60, 48 h; in short: as §1
[27] = tested on: DU-145; experiment: Growth inhibition of human DU145 cells after 48 hrs; format: functional; conditions: DU-145, 48 h; in short: as §1
[28] = tested on: SNB-75; experiment: Growth inhibition of human SNB75 cells after 48 hrs; format: functional; conditions: SNB-75, 48 h; in short: as §3
[29] = Growth inhibition of human COLO205 cells after 48 hrs; format: functional; conditions: COLO 205, 48 h; in short: as §1
[30] = Octanol-water partition coefficient, log P of the compound by HPLC analysis; format: physicochemical
In short: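 Lipophilicity was measured by reversed-phase HPLC on a Nucleosil C18 column with isocratic water/methanol (3:1) at 0.5 ml/min and UV detection at 230 and 245 nm. Dead time was set with thiourea (t0 0.728 min). Retention factor was k = (tR − t0)/t0, and log P came from a calibration against at least six reference compounds.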

[31] = Growth inhibition of human OVCAR8 cells after 48 hrs; format: functional; conditions: OVCAR-8, 48 h; in short: as §1
[32] = tested on: Malme-3M; experiment: Growth inhibition of human MALME-3M cells after 48 hrs; format: functional; in short: as §1
[33] = Growth inhibition of human UO31 cells after 48 hrs; format: functional; conditions: UO-31, 48 h; in short: as §3
[34] = read-out: pLC50 (the source's name) (converted)

Structure (SMILES): CC1=C(SCCC(=O)OCC(=O)NCCC[Te]c2ccccc2)C(=O)c2ccccc2C1=O
- GI50 [1]: 1.29 µM
- CC50 [1, 34]: 6.61 µM
- TGI ([1]; read-out: pTGI (converted)): 2.88 µM
- diameter of the inhibition zone (DIZ) [2]: 13 mm
- GI50 [3]: 2.82 µM
- LC50 [3]: > 100 µM
- TGI ([3]; read-out: pTGI (converted)): > 100 µM
- GI50 [4]: 1.91 µM
- CC50 [4, 34]: 23.4 µM
- TGI ([4]; read-out: pTGI (converted)): 5.5 µM
- GI50 [5]: 3.02 µM
- CC50 [5, 34]: 37.2 µM
- TGI ([5]; read-out: pTGI (converted)): 9.55 µM
- GI50 [6]: 1.29 µM
- CC50 [6, 34]: 5.25 µM
- TGI ([6]; read-out: pTGI (converted)): 2.63 µM
- GI50 [7]: 2.57 µM
- CC50 [7, 34]: > 100 µM
- TGI ([7]; read-out: pTGI (converted)): 9.33 µM
- GI50 [8]: 2.95 µM
- LC50 [8]: 39.8 µM
- TGI ([8]; read-out: pTGI (converted)): 11.2 µM
- GI50 [9]: 2.88 µM
- CC50 [9, 34]: 83.2 µM
- TGI ([9]; read-out: pTGI (converted)): 12.6 µM
- GI50 [10]: 2.29 µM
- CC50 [10, 34]: 44.7 µM
- TGI ([10]; read-out: pTGI (converted)): 7.41 µM
- GI50 [11]: 2.29 µM
- CC50 [11, 34]: 17.8 µM
- TGI ([11]; read-out: pTGI (converted)): 5.5 µM
- GI50 [12]: 1.82 µM
- CC50 [12, 34]: 13.5 µM
- TGI ([12]; read-out: pTGI (converted)): 4.57 µM
- GI50 [13]: 1.66 µM
- CC50 [13, 34]: 11.5 µM
- TGI ([13]; read-out: pTGI (converted)): 4.17 µM
- GI50 [14]: 2.14 µM
- LC50 [14]: 75.9 µM
- TGI ([14]; read-out: pTGI (converted)): 5.37 µM
- GI50 [15]: 1.74 µM
- LC50 [15]: 12.9 µM
- TGI ([15]; read-out: pTGI (converted)): 4.37 µM
- GI50 [16]: 1.29 µM
- CC50 [16, 34]: > 100 µM
- TGI ([16]; read-out: pTGI (converted)): 3.63 µM
- GI50 [17]: 2.14 µM
- LC50 [17]: 29.5 µM
- TGI ([17]; read-out: pTGI (converted)): 7.41 µM
- diameter of the inhibition zone (DIZ) [18]: 0 mm
- GI50 [19]: 3.98 µM
- CC50 [19, 34]: 60.3 µM
- TGI ([19]; read-out: pTGI (converted)): 17 µM
- GI50 [20]: 2.69 µM
- LC50 [20]: 29.5 µM
- TGI ([20]; read-out: pTGI (converted)): 8.32 µM
- diameter of the inhibition zone (DIZ) [21]: 11 mm
- GI50 [22]: 1.86 µM
- CC50 [22, 34]: 13.5 µM
- TGI ([22]; read-out: pTGI (converted)): 4.57 µM
- GI50 [23]: 1.32 µM
- CC50 [23, 34]: 51.3 µM
- TGI ([23]; read-out: pTGI (converted)): 4.17 µM
- GI50 [24]: 1.74 µM
- CC50 [24, 34]: 12.3 µM
- TGI ([24]; read-out: pTGI (converted)): 4.37 µM
- GI50 [25]: 2.63 µM
- CC50 [25, 34]: 42.7 µM
- TGI ([25]; read-out: pTGI (converted)): 10.2 µM
- GI50 [26]: 2.57 µM
- CC50 [26, 34]: > 100 µM
- TGI ([26]; read-out: pTGI (converted)): 7.24 µM
- GI50 [27]: 3.31 µM
- LC50 [27]: 33.9 µM
- TGI ([27]; read-out: pTGI (converted)): 9.12 µM
- GI50 [28]: 1.48 µM
- CC50 [28, 34]: 24.5 µM
- TGI ([28]; read-out: pTGI (converted)): 5.89 µM
- GI50 [29]: 1.91 µM
- CC50 [29, 34]: 8.91 µM
- TGI ([29]; read-out: pTGI (converted)): 4.17 µM
- logP [30]: 3.8
- GI50 [31]: 2.75 µM
- LC50 [31]: 51.3 µM
- TGI ([31]; read-out: pTGI (converted)): 11.5 µM
- GI50 [32]: 2.19 µM
- CC50 [32, 34]: 25.7 µM
- TGI ([32]; read-out: pTGI (converted)): 6.03 µM
- GI50 [33]: 1.86 µM
- LC50 [33]: 36.3 µM
- TGI ([33]; read-out: pTGI (converted)): 9.55 µM
